Assay outcomes: PubChem, several laboratories
LMPTP block: LMPTP phosphatase inhibitors, primary screen, biochemical, fluorescence intensity, uHTS. Low molecular weight phosphotyrosine protein phosphatase (Homo sapiens), P24666. recombinant LMPTP-A, OMFP fluorogenic substrate. inhibition, % at 20 µM. 0.22% of 360,000 active. AID 651560, 2012;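 active = compounds that cut the enzyme signal by at least half of the control window in the single-dose screen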;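 note: plate controls were DMSO wells with enzyme plus substrate for no effect and substrate without enzyme for full effect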
Target sequence (P24666 whole entry, looked up): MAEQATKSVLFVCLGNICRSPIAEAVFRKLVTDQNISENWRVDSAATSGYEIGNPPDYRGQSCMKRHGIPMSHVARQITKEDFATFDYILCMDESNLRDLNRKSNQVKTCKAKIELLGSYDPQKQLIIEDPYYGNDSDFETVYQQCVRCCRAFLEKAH
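Assay system: LMPTP-A, protein tyrosine phosphatase of low molecular weight / Medium: pH 6.0 Bis-Tris buffer with DTT and Triton X-100 / Schedule: 50 min enzyme reaction at room temperature, protected from light / Measured by: endpoint fluorescence intensity from OMFP dephosphorylation / Read-out basis: % inhibition relative to no-enzyme and uninhibited control wells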
PP1 inh: PP1-alpha phosphatase inhibitors, primary screen, counter-screen for PP5 inhibitor project, biochemical, fluorescence, OMFP substrate, single point; 0.9% of 320,000 active; inhibition, % at 6.7 µM; purified PP1alpha; Serine/threonine-protein phosphatase PP1-alpha catalytic subunit (Homo sapiens), P62136;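 active = inhibition above the mean inhibition of all tested compounds plus 3 SD, computed separately for each screening campaign, cut at about 15% in these data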
Target sequence (P62136 whole entry, looked up): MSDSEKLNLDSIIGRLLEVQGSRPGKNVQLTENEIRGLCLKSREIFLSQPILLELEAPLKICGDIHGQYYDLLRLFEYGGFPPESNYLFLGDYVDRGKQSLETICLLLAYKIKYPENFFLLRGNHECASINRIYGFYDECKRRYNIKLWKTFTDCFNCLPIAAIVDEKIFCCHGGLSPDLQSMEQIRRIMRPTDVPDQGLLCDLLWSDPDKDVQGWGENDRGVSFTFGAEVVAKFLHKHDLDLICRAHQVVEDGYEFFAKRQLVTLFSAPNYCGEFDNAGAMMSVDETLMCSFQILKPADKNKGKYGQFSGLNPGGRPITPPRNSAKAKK
PP5 inh: PP5 phosphatase inhibitors, primary screen, biochemical, fluorescence. purified PP5c, OMFP substrate fluorescence. inhibition, % at 6.7 µM. Serine/threonine-protein phosphatase 5 (Homo sapiens), P53041. AID 1987, 2009. 0.18% of 320,000 active;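 active = inhibition above the campaign's mean inhibition across all tested compounds plus 3 SD, cut at about 9.5% in these data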;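 note: 0% = DMSO only and 100% = 100 µM cantharidin control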
Scp1 inh: Scp-1 phosphatase inhibitors, primary screen, biochemical, colorimetric, uHTS. inhibition, % at 20 µM. 0.88% of 340,000 active. Recombinant Scp1, phosphopeptide, malachite green phosphate absorbance. AID 493091, 2011;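 active = inhibition above about 50% at 20 µM, limit read from the data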;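 note: plate controls were DMSO wells with enzyme for no effect and wells lacking enzyme for full effect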
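Test system: SCP-1 phosphatase catalytic domain, residues 76-261 | Compound dosing: One concentration, 20 µM, with 1.0% DMSO | Schedule: 45 min room-temperature reaction, 5 min colour, 30 min stabiliser | Detection: Absorbance at 630 nm | Read-out basis: % inhibition of SCP-1 phosphate liberation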
STEP inh: STEP phosphatase inhibitors, primary screen, biochemical, fluorescence intensity, uHTS | recombinant STEP, OMFP fluorogenic substrate | Tyrosine-protein phosphatase non-receptor type 5 (Homo sapiens), P54829 | 0.25% of 360,000 active | inhibition, % at 20 µM | AID 588621, 2011;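 active = inhibition at 20 µM, scaled per plate between control wells, above about 37%, limit read from the data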;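 note: 0% = DMSO with enzyme and substrate and 100% = substrate only without enzyme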
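Assay system: isolated STEP enzyme. Buffer or medium: pH 6.0 Bis-Tris with DTT and Tween 20. Also added: fluorogenic phosphatase substrate OMFP at 25 µM final. Dosing: 20 µM, 1% DMSO. Timing: 20 min reaction, room temperature, in the dark. Measured by: fluorescence intensity, excitation 480 nm, emission 540 nm. Evaluation: normalized % inhibition.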
PP1 inh confirm: PP1 phosphatase inhibitors, confirmation, biochemical, fluorescence, OMFP substrate, triplicate; 52% of 1,900 active; inhibition, % at 6.7 µM; AID 2358, 2010; purified PP1alpha; shares compounds with PP1 inh;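 active = mean PP1 inhibition above a set limit taken from the earlier primary screen, cut at about 15% in these data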
PP5 inh counter: PP5 phosphatase inhibition by PP1 hits, confirmation, counter-screen for PP1 inhibitor project, biochemical, fluorescence, triplicate; inhibition, % at 6.7 µM; 4% of 1,900 active; shares compounds with PP1 inh; purified PP5c, OMFP fluorescence;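 active = mean PP5 inhibition over triplicate wells above about 9.5% taken from the earlier PP1 screen, limit read from the data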
Active calls of the source: *; / = no result given. Only some compounds are listed: those with a hit (about 1.9% of all), similar ones and a draw of the others.

SMILES	LMPTP block	PP1 inh	PP5 inh	Scp1 inh	STEP inh	PP1 inh confirm	PP5 inh counter
O=C(/C=C/c1cn(-c2ccccc2)nc1-c1ccccc1)Nc1ccc(C(=O)O)cc1	12	19*	4	-1	-1	9	4
O=c1c(Cl)c(N/N=C/c2ccc(Cl)cc2)cnn1-c1ccccc1	54*	29*	0	20	3	21*	-1
CCSc1nc2c(c(=O)[nH]c(=O)n2C)n1C/C=C(/C)Cl	1	1	0	7	-6	/	/
CCCC(=O)NC(c1cccs1)c1cc([N+](=O)[O-])c2cccnc2c1O (stereo not drawn)	13	18*	3	-7	5	16*	6
CC(=O)Nc1cccc(NC(=O)Cc2cccs2)c1	0	-5	6	18	5	/	/
COc1cccc(CNC(=O)c2ccccc2SCC(=O)N2CCCC2)c1	-1	26*	0	1	-1	-5	-6
O=C(COc1ccccc1)Nc1nnc(-c2ccccc2Cl)o1	-1	23*	3	-4	0	20*	-5
CC(C)(C)C1CCc2onc(C(=O)Nc3ccc(F)cc3F)c2C1 (stereo not drawn)	3	0	6	-2	2	/	/
O=C(CCN1C(=O)/C(=C/c2ccccc2Cl)SC1=S)NC1C=CS(=O)(=O)C1 (stereo not drawn)	8	24*	-1	-11	4	24*	-1
O=C(NCC1CCCC(CNC(=O)Nc2ccc(Cl)cn2)C1)Nc1ccc(Cl)cn1 (stereo not drawn)	1	19*	6	-6	-3	13	5
COc1ccc(C2CC(c3ccccc3)=NN2S(=O)(=O)c2ccccc2)c(OC)c1 (stereo not drawn)	1	-4	-3	-10	-1	/	/
Cc1ccc(NC(=O)C2C3CCC(O3)C2C(=O)O)cc1C (stereo not drawn)	-1	81*	83*	-6	4	22*	43*
CCOc1cccc(/C=C/c2ccc3cccc(O)c3n2)c1O	5	12	0	-2	0	/	/
CN1CCN(C(=O)CN(c2ccccc2)S(=O)(=O)N(C)C)CC1	/	-4	1	-6	/	/	/
Nc1nnc(-c2ccco2)s1	-1	3	3	-12	-1	/	/
COc1ccc(CN2C(=O)Cc3c2nc(N)c2c(N)nc(N4CCCCC4)c(C#N)c32)cc1	/	26*	8	/	/	34*	52*
CC(=O)c1ccc(N2CCN(C(=O)c3ccc(Cn4c(=S)[nH]c5ccc(N6CCOCC6)cc5c4=O)cc3)CC2)cc1	11	45*	1	-9	2	29*	2
CC(C)(C)OC(=O)NCCCCC1=CC2=CC(=O)C(C)(O)C(=O)C2=CO1 (stereo not drawn)	-1	14	3	8	0	/	/
O=C(COC(=O)/C(=C/c1cccs1)c1cccs1)NC(c1ccccc1)c1ccccc1	7	20*	4	-4	6	11	0
COc1cnc(-c2ccccn2)nc1Sc1ccc(C)cc1	2	48*	6	-7	3	51*	-2
Nc1nc(SCC(=O)Nc2ccc([N+](=O)[O-])cc2)[nH]c(=O)c1NC(=O)c1ccc(Br)cc1	2	19*	0	4	1	23*	-3
Cc1[nH]n2c(=O)cc(-c3ccc([N+](=O)[O-])cc3)nc2c1-c1ccccc1	1	45*	1	-5	3	35*	2
CC(=O)N1CCc2c(sc(NC(=O)CCS(=O)(=O)c3ccc(C)cc3)c2C#N)C1	0	-2	1	0	2	/	/
O=C(CCc1ccccc1)Oc1ccccc1[N+](=O)[O-]	/	-2	-3	-6	/	/	/
CSc1ncc(OCc2ccccc2)c(=O)[nH]1	-2	-4	0	1	-1	/	/
SMILES	LMPTP block	PP1 inh	PP5 inh	Scp1 inh	STEP inh	PP1 inh confirm	PP5 inh counter
CCOc1ccc(NC(=O)CN(C)C(=O)Cn2c(=O)oc3ccccc32)cc1OCC	0	41*	-2	-4	2	-4	-6
CCCCN(C)C(=O)c1ccc(CS(=O)(=O)c2ccccc2C)o1	0	-3	2	-9	1	/	/
C/C=C/C=C\C(=O)Nc1cccc(C2=NOC3(C2)C[C@H](C(N)=O)N(C(=O)CC#N)C3)c1 (stereo partly drawn)	3	19*	2	67*	0	1	-3
O=C(COC(=O)c1ccccc1NC(=O)c1ccco1)Nc1ccc2c(c1)OCO2	-1	2	0	-3	2	/	/
O=C(O)c1ccc(Cl)c(S(=O)(=O)Nc2ccc3[nH]c(=O)[nH]c3c2)c1	0	-5	1	25	1	/	/
CCOC(=O)c1c(NC(=O)CSc2nnc3c(n2)[nH]c2ccccc23)sc2c1CCN(C)C2	48	18*	0	-5	6	11	-1
CCn1c(=O)n(CC(=O)NCC2CCCO2)c(=O)c2c3c(sc21)CCCC3 (stereo not drawn)	-1	-3	-3	-7	2	/	/
CC(C)(C)C(=O)N1N=C(c2ccc(NS(C)(=O)=O)cc2)CC1c1cccs1 (stereo not drawn)	1	23*	8	-5	-3	-1	-2
COc1ccc([N+](=O)[O-])cc1NC(=O)c1ccc(Br)s1	12	18*	0	2	4	21*	-6
CCOC(=O)c1ccc(NS(=O)(=O)c2c(N)[nH]c(=O)[nH]c2=O)cc1	-2	3	0	1	-1	/	/
CNC(=O)/C(C#N)=C/c1ccc(-c2ccc(Cl)cc2)o1	46	20*	4	-6	1	16*	-3
CCCCCCCCCCOC(=O)Cn1c(COc2ccc(OC)cc2)[n+](C)c2ccccc21	0	35*	4	2	6	2	-1
COc1ccc(C(NC(=O)C2CCN(CCOc3ccc(Cl)cc3Cl)CC2)c2ccccn2)cc1 (stereo not drawn)	0	/	/	/	0	/	/
